Experimental data taken from PMC4138289 (Nature chemical biology, 2014).

Legend:
mouse spleen proteomes = test: in vivo proteome reactivity, gel-based ABPP of mouse spleen; settings: mice, 10 or 20 mg/kg, i.p., 1 hr
Outline: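 C57BL/6 mice dosed i.p. in saline/EtOH/DMSO/Cremophor EL 17:1:1:1 (10 μL g−1). Inhibitor (20 mg/kg) or vehicle for 1 hr, then probe (10 or 20 mg/kg) for 1 hr; isoflurane, cervical dislocation. Tissues were DPBS-washed and bead-homogenized, spun at 1,500 × g, then 100,000 × g for 45 min (membrane/cytosolic) and set to 2 mg/mL. Rhodamine-azide click, SDS-PAGE, in-gel fluorescence.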

[1] = system: proteomes of cancer cell lines; test: in situ proteomic reactivity by gel-based ABPP in cancer cells; assay type: cell-based, human; settings: in situ treatment with 1 μM probe, cancer cells (SW620 and others)
[2] = cytotoxicity, Sulforhodamine B assay, EGFR-independent cell lines; assay type: cell-based; settings: human (MDA-MB-435S, SW620), mouse (NIH3T3)
[3] = time course of compound concentrations in A431 cells; assay type: in vitro ADME, human; settings: relative cellular concentrations

Question: Which “in vivo proteomic reactivity” value (mouse spleen proteomes) does the source give for `C#Cc1cccc(Oc2ccc(-c3nn([C@@H]4CCCN(C(=O)C=C)C4)c4ncnc(N)c34)cc2)c1` [Probe 4] here?
Answer: higher proteomic reactivity than probe 6

Question: Which time-dependent proteomic reactivity [1] does the source give for `C#CCOc1cc2ncnc(Nc3ccc(F)c(Cl)c3)c2cc1NC(=O)CCCN(C)C` [Probe 13] here?
Answer: Negligible time-dependent proteomic reactivity

Question: Which IC50 at 72 h [2] does the source give for `CN(C)C/C=C/C(=O)Nc1cc2c(Nc3ccc(F)c(Cl)c3)ncnc2cc1O[C@H]1CCOC1` [afatinib, reference compound] here?
Answer: 700 to 2200 nM

Question: And the “stability / accumulation of compound in cells” value [3]?
Answer: more prolonged accumulation in cells
